The values that follow come from ChEMBL document CHEMBL4138070, “Synthesis and biological evaluation of (-)-kunstleramide and its derivatives” (Medchemcomm, 2017).

Common to all, as to format: functional, cell-based
One assay relates to A549. As to the kind of experiment: Antiproliferative activity in human A549 cells assessed as reduction in cell number incubated for 48 hrs by SRB assay. The conditions noted are these: A549, 48 h. The procedure, abridged:
(§1)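 Cell lines from ATCC, kept in DMEM with 10% FBS and 1% penicillin–streptomycin at 37 °C under 5% CO2. Seeded from 5×10^4 cells/ml suspension, grown 24 h, then treated with 1, 10, 50 and 100 μM for 48 h. Fixed with cold 10% TCA 1 h at 4 °C, stained with 0.057% SRB, dye dissolved in 10 mM Tris, read at 510 nm. IC50 is 50% cell-number decrease versus untreated control, from regression.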

Another assay relates to HeLa. Kind of assay: Antiproliferative activity in human HeLa cells assessed as reduction in cell number incubated for 48 hrs by SRB assay. The procedure, abridged: as §1
For a further assay, the system named is MCF7. As to the kind of experiment: Antiproliferative activity in human MCF7 cells assessed as reduction in cell number incubated for 48 hrs by SRB assay. The conditions noted are these: MCF7, 48 h. Put shortly:
as §1

In another assay the test system is IMR-32. As to the kind of experiment: Antiproliferative activity in human IMR32 cells assessed as reduction in cell number incubated for 48 hrs by SRB assay. The conditions noted are these: IMR-32, 48 h. The procedure, abridged:
as §1

On to `COc1ccc(C[C@@H](O)/C=C/C=C/C(=O)N2CCCC2)cc1OC`, for which the IC50 in the assay with A549 amounted to 24.4 µM; in the assay with HeLa, 14.1 µM; with MCF7 it was 26.2 µM; in the assay with IMR-32, 12 µM.

For the molecule `COc1ccc(C[C@@H](O)/C=C/C=C/C(=O)N2CCN(c3ncccn3)CC2)cc1OC`, the half-maximal inhibitory concentration (IC50) was 9.92 µM in the assay on A549, 12.6 µM in the assay on HeLa, 14.7 µM in the assay with MCF7 and 10.8 µM in the assay on IMR-32.

`COc1ccc(C[C@@H](O)/C=C/C=C/C(=O)NCc2cc(OC)c(OC)c(OC)c2)cc1OC`: the IC50 in the assay on A549 was 19.2 µM; in the assay on HeLa, 10.7 µM; in the assay on MCF7, 15.3 µM; with IMR-32, 13.4 µM.

As to `COc1ccc(C[C@@H](O)/C=C/C=C/C(=O)N2CCCCC2)cc1OC`, the IC50 with A549 was 16.4 µM; in the assay with HeLa, 14.1 µM; in the assay on MCF7, 39.5 µM; in the assay on IMR-32, 11 µM.

As to `COc1ccc(C[C@@H](O)/C=C/C=C/C(=O)N2CCN(c3ccccn3)CC2)cc1OC`, the IC50 in the assay on A549 stood at 8.13 µM; in the assay with HeLa it was 23.6 µM; in the assay with MCF7, 23.6 µM; in the assay with IMR-32, 11.1 µM.

In the case of `COc1ccc(C[C@@H](O)/C=C/C=C/C(=O)NCc2ccccc2)cc1OC`, the IC50 in the assay on A549 is 17.1 µM; in the assay on HeLa it was 12.9 µM; in the assay on MCF7, 33.6 µM; with IMR-32 it was 16.6 µM.

With `CCN1CCN(C(=O)/C=C/C=C/[C@H](O)Cc2ccc(OC)c(OC)c2)CC1`, the IC50 worked out at 15.7 µM in the assay with A549, 11.7 µM in the assay with HeLa, 11.5 µM in the assay with MCF7 and 10.8 µM in the assay with IMR-32.

In the case of `COc1ccc(C[C@@H](O)/C=C/C=C/C(=O)N2CCN(Cc3ccc4c(c3)OCO4)CC2)cc1OC`, the 50% inhibitory concentration (IC50) with A549 was determined as 7.58 µM; with HeLa, 8.25 µM; with MCF7, 12.3 µM; in the assay on IMR-32, 8.23 µM.

As to `COc1ccc(C[C@@H](O)/C=C/C=C/C(=O)NCc2ccc(Cl)cc2)cc1OC`, the IC50 in the assay with A549 turned out to be 16.5 µM; with HeLa it was 13.4 µM; in the assay on MCF7, 18.1 µM; in the assay on IMR-32 it was 15.7 µM.

For `COc1ccc(C[C@@H](O)/C=C/C=C/C(=O)N2CCSCC2)cc1OC`, the IC50 in the assay on A549 worked out at 18 µM; in the assay on HeLa, 20.6 µM; in the assay on MCF7, 20.2 µM; in the assay with IMR-32, 16.1 µM.

Regarding `COc1ccc(C[C@@H](O)/C=C/C=C/C(=O)N2CCN(C)CC2)cc1OC`, the half-maximal inhibitory concentration (IC50) with A549 was 22.2 µM; in the assay with HeLa it was 16.5 µM; in the assay on MCF7 it was 17.1 µM; in the assay on IMR-32 it was 18.9 µM.

In the case of `COc1ccc(C[C@@H](O)/C=C/C=C/C(=O)N2CCN(c3ccccc3)CC2)cc1OC`, the IC50 is 14.2 µM in the assay on A549, 9.75 µM with HeLa, 12 µM in the assay on MCF7 and 9.43 µM with IMR-32.

`COc1ccc(CNC(=O)/C=C/C=C/[C@H](O)Cc2ccc(OC)c(OC)c2)cc1`: the half-inhibitory concentration (IC50) in the assay with A549 was 16.8 µM; with HeLa, 9.45 µM; in the assay with MCF7 it was 26.6 µM; in the assay on IMR-32 it was 17.4 µM.

Consider `COc1ccc(C[C@@H](O)/C=C/C=C/C(=O)N2CCOCC2)cc1OC`, for which the IC50 with A549 came out at 17.9 µM; in the assay with HeLa it was 16.4 µM; with MCF7, 16.2 µM; in the assay with IMR-32, 20.4 µM.

Regarding `CCNC(=O)/C=C/C=C/[C@H](O)Cc1ccc(OC)c(OC)c1`, the concentration for half-maximal inhibition (IC50) in the assay on A549 stood at 13.8 µM; in the assay on HeLa, 14.6 µM; in the assay on MCF7, 12.9 µM; in the assay with IMR-32, 9.43 µM.

Regarding `COc1ccc(C[C@@H](O)/C=C/C=C/C(=O)N2CCN(C(c3ccccc3)c3ccccc3)CC2)cc1OC`, the IC50 in the assay on A549 is 10.6 µM; with HeLa, 10.5 µM; in the assay on MCF7, 12.5 µM; with IMR-32 it was 11.9 µM.

As to `COc1ccc(/C=C\c2cc(OC)c(OC)c(OC)c2)cc1O` [COMBRETASTATIN A4], the IC50 in the assay with A549 turned out to be 6.45 µM; with HeLa, 5.36 µM; with MCF7 it was 4.63 µM; in the assay on IMR-32, 5.72 µM.

Turning to `O=C(/C=C/C=C/c1ccc2c(c1)OCO2)N1CCCCC1` [PIPERINE], the half-inhibitory concentration (IC50) is 11.9 µM in the assay with A549, 19.2 µM in the assay on HeLa, 13 µM with MCF7 and 10.2 µM in the assay with IMR-32.
